Here are results for two compounds from ChEMBL document CHEMBL1157791, “Discovery of GSK1070916, a potent and selective inhibitor of Aurora B/C kinase” (J Med Chem, 2010).

Molecules are shown by their SMILES. Calls of active or inactive are those of the source. No cut-off for these calls is given here.

Data set [1] in a line: Solubility at pH 4. The format is physicochemical. Particulars: buffer.
The next data set has as its target Cytochrome P450 2C19 (Homo sapiens, UniProt P33261). Nature of the data set: Inhibition of CYP2C19 in human liver microsomes using S-mephenytoin as substrate. The format is ADME, Microsome. In short, it runs like this: (§1)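 Human liver microsomes were incubated with a selective probe substrate for each CYP isozyme across a compound concentration series. Product formation was monitored by LC/MS/MS. Activity was normalized to the no-compound control, expressed as percent of control activity, and used to generate an IC50.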

The nature of data set [2]: Blood clearance in mouse at 2 mg/kg, iv administered as single dose. In kind it is ADME, organism-based. Further details: dose 2 mg/kg, route intravenous. Particulars: whole blood. In short, it runs like this:
(§2)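 Conscious mice received a single intravenous dose. Blood clearance, dose-normalized AUC(0-∞) and steady-state volume of distribution were derived from the profile.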

Data set [3] concerns Mus musculus. Nature of the data set: Dose normalized AUC (0 to infinity) in mouse at 2 mg/kg, iv administered as single dose. The format is ADME, organism-based. The arrangement: time infinity, dose 2 mg/kg, route intravenous. Particulars: in vivo. In short, it runs like this:
as §2

A short description of data set [4]: Mean residence time in mouse at 2 mg/kg, iv administered as single dose. To be noted: in vivo. The arrangement: dose 2 mg/kg, route intravenous. In kind it is ADME, organism-based.
Data set [5] has as its target T1, Cytochrome P450 2D6 (Homo sapiens, UniProt P10635). Nature of the data set: Inhibition of CYP2D6 in human liver microsomes using bufuralol as substrate. In kind it is ADME, Microsome. In short, it runs like this:
as §1
For orientation: Liver microsomes are vesicles of endoplasmic reticulum, rich in cytochrome P450 enzymes.

In the next data set the target is T2, Cytochrome P450 1A2 (Homo sapiens, UniProt P05177).
T2 sequence (P05177 whole entry): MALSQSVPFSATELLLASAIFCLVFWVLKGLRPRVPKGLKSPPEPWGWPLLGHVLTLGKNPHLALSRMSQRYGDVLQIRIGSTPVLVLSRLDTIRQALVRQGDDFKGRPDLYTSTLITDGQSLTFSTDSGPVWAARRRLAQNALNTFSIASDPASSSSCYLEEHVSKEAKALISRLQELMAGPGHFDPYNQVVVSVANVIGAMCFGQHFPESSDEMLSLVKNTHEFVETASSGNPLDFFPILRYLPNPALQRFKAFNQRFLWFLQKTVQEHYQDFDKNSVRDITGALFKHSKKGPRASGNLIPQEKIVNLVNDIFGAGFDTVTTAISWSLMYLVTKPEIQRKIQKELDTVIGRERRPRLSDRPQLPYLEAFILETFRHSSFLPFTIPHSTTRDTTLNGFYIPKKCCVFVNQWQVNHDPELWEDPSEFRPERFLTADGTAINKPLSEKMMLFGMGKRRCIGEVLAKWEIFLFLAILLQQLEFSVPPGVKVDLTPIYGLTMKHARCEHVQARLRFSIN
Nature of the data set: Inhibition of CYP1A2 in human liver microsomes using phenacetin as substrate. In kind it is ADME, Microsome. In short, it runs like this: (§3)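 Human liver microsome incubations with a selective probe substrate for each CYP isozyme. Product formation was read by LC/MS/MS. Activity with compound was normalized to activity without compound and expressed as percent of control activity.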

For data set [6], the target named is T3, Cytochrome P450 2C9 (Homo sapiens, UniProt P11712). Nature of the data set: Inhibition of CYP2C9 in human liver microsomes using diclofenac as substrate. In kind it is ADME, Microsome. In short, it runs like this: as §3
The test system of data set [7] is HL-60. Nature of the data set: Antitumor activity against human HL60 cells xenografted in nude mouse assessed as complete tumor regression at 100 mg/kg, ip QD for 5 days and for 2 cycles. The format is functional, organism-based. The arrangement: dose 100 mg/kg. In short, it runs like this: (§4)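 Subcutaneous HL-60 xenografts in nude mice. Dosing was intraperitoneal, once daily for five days, repeated for two cycles (qdx5 ×2), at 75 or 100 mg kg-1. Untreated mice served as controls. Tumors were followed for regression and for regrowth up to 51 days after the last dose.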

The test system of data set [8] is HL-60. Nature of the data set: Antitumor activity against human HL60 cells xenografted in nude mouse assessed as complete suppression of tumor regrowth at 100 mg/kg, ip QD for 5 days and for 2 cycles measured on day 51 post last dose. The arrangement: dose 100 mg/kg. In kind it is functional, organism-based. The method, boiled down: as §4
For data set [9], the system named is Mus musculus. Nature of the data set: Inhibition of histone H3 phosphorylation in ip dosed mouse xenografted with human COLO205 cells after 30 hrs. The format is functional, organism-based. Particulars: COLO 205. In short, it runs like this: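 Mice bearing advanced Colo205 tumors were treated intraperitoneally at several doses. Tumor phospho-histone H3 (Ser10) was measured by ELISA 30 h post dose and expressed as percent inhibition relative to control.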

The target of data set [10] is T4, Aurora kinase C (Homo sapiens) (UniProt Q9UQB9).
T4 sequence (whole entry): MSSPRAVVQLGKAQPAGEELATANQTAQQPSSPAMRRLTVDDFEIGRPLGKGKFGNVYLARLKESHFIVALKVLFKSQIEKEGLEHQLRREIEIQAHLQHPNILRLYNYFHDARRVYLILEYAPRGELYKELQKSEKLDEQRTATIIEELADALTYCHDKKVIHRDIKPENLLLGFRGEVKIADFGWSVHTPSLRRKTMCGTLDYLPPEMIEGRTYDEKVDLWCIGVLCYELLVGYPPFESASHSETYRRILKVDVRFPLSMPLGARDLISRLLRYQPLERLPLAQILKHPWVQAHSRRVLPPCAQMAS
Briefly: Inhibition of human Aurora C assessed as dissociation half life by rapid dilution method.

The target in data set [11] is T5, Aurora kinase C (Homo sapiens, UniProt Q9UQB9).
T5 sequence (Q9UQB9 whole entry): T4 sequence (whole entry)
Briefly: Competitive inhibition of human Aurora C ATP binding site.

Data set [12] deals with HL-60. Briefly: Antitumor activity against human HL60 cells xenografted in nude mouse assessed as complete tumor regression at 75 mg/kg, ip QD for 5 days and for 2 cycles. The format is functional, organism-based. Further details: dose 75 mg/kg. In short, it runs like this: as §4
For orientation: Xenograft models place foreign cells or tissue in a host animal.

The target in a further data set is Cytochrome P450 3A4 (Homo sapiens, UniProt P08684). Briefly: Inhibition of CYP3A4 in human liver microsomes using midazolam as substrate. The format is ADME, Microsome. The method, boiled down:
as §1

Data set [13] is described as follows: Volume of distribution at steady state in mouse at 2 mg/kg, iv administered as single dose. In kind it is ADME, organism-based. Further details: dose 2 mg/kg, route intravenous. To be noted: in vivo, read-out: Vdss. The method, boiled down: as §2
The target in data set [14] is T6, Aurora kinase B (Homo sapiens, UniProt Q96GD4). Briefly: Inhibition of human Aurora B by in vitro inhibition assay.
Data set [15] addresses T5, Aurora kinase C. Briefly: Competitive inhibition of Aurora C ATP binding site.
For data set [16], the target named is Hepatocyte growth factor receptor (Homo sapiens, UniProt P08581). Briefly: Inhibition of MET.
In a further data set the target is T7, Aurora kinase A (Homo sapiens, UniProt O14965).
T7 sequence (O14965 whole entry): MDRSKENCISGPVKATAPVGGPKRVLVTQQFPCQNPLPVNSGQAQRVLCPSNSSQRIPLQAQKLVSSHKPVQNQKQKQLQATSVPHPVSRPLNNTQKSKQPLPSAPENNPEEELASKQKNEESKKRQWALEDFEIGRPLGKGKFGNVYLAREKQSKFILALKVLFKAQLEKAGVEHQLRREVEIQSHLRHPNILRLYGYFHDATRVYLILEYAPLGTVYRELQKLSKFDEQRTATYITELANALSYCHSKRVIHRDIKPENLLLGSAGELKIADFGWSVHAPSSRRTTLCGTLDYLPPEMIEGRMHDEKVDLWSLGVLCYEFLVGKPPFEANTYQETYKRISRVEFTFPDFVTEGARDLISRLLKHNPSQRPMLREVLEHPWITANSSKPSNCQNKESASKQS
Nature of the data set: Inhibition of human Aurora A.

The target of data set [17] is T1, Cytochrome P450 2D6. Briefly: Inhibition of CYP2D6. The format is ADME. In short, it runs like this: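 Human liver microsomes incubated with a selective probe substrate for each CYP isozyme, with and without test compound. Metabolite formation quantified by LC/MS/MS. Activity with compound normalized to activity without compound and expressed as percent of control. IC50 derived from the concentration response.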

The nature of data set [18]: Plasma clearance in iv dosed rat. The format is ADME, organism-based.
Data set [19] has as its target Insulin-like growth factor 1 receptor (Homo sapiens, UniProt P08069). Nature of the data set: Inhibition of IGF1R. In short, it runs like this:
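Part of a 328 human protein and lipid kinase selectivity panel run as in vitro activity or binding assays.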

The nature of data set [20]: Volume of distribution at steady state in iv dosed rat. The format is ADME, organism-based. To be noted: in vivo, read-out: Vdss.
Data set [21] has as its target T6, Aurora kinase B. Briefly: Inhibition of human Aurora B assessed as residence time by rapid dilution method.
In a further data set the test system is A549. Nature of the data set: Antiproliferative activity against human A549 cells after 6 to 7 days by celltiter-glo luminescence assay in absence of 70% human serum albumin. The format is functional, cell-based.
Data set [22] in a line: Permeability by PAMPA. In kind it is ADME. Particulars: read-out: permeability. A general note: PAMPA measures passive passage across an artificial lipid membrane.
Data set [23] concerns the target T3, Cytochrome P450 2C9. Nature of the data set: Inhibition of CYP2C9. In kind it is ADME.
Data set [24] can be described thus: Half life in iv dosed rat. To be noted: in vivo. The format is ADME, organism-based.

T3 sequence (P11712 whole entry): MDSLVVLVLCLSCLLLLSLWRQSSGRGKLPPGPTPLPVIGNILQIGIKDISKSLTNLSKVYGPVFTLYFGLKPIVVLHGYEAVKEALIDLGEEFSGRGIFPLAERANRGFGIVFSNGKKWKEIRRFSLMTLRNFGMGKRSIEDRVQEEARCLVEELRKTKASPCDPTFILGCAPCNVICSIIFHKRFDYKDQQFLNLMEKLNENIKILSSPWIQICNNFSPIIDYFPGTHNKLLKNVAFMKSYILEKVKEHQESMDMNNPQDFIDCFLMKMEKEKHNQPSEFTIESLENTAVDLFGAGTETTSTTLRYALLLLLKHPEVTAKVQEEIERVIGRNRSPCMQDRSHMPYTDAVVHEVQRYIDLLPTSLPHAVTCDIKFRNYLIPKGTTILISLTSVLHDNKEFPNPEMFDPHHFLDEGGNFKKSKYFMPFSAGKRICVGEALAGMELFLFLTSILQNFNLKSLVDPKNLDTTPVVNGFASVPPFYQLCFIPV
T6 sequence (Q96GD4 whole entry): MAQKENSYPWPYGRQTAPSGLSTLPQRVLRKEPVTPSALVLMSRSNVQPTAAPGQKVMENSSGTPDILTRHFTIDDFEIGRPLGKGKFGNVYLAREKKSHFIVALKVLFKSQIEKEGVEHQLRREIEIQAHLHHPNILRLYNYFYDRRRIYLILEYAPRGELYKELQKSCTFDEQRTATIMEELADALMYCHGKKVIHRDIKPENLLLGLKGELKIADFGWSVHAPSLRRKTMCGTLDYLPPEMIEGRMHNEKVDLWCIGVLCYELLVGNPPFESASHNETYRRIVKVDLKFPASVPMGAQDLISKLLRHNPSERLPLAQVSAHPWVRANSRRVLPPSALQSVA
T1 sequence (P10635 whole entry): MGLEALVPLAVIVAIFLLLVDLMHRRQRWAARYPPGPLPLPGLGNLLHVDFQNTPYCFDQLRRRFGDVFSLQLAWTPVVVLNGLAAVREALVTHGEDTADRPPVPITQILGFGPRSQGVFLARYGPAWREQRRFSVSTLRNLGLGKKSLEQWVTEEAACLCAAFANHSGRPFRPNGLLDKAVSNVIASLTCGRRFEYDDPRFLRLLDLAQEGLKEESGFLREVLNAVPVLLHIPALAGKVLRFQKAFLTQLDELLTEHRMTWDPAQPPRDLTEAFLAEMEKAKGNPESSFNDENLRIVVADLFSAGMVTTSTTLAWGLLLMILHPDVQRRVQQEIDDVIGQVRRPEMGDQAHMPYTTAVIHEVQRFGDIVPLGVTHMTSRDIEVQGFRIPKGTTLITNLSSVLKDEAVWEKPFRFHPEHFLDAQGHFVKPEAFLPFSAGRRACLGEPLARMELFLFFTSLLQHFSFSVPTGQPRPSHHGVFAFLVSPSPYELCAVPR
Chain of Insulin-like growth factor 1 receptor (P08069 31-736 limits assumed): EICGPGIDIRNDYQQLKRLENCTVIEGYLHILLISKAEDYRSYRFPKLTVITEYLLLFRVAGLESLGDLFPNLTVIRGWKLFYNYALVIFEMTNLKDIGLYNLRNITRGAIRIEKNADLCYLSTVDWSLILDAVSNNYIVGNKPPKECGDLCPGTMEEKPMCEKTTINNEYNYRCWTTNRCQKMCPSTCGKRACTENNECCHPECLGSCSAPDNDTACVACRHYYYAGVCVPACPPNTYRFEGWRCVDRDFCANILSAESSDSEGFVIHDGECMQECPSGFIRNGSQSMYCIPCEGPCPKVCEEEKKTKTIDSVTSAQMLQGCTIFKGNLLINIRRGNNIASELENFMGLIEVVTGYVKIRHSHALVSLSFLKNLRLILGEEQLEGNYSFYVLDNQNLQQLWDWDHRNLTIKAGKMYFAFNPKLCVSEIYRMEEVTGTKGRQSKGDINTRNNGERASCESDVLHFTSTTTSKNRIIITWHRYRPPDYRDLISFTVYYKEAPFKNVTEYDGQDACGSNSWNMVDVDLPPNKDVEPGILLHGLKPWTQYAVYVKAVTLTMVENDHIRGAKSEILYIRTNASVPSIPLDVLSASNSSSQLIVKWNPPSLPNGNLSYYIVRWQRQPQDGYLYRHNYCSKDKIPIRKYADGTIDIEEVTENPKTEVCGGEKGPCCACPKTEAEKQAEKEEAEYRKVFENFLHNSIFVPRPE
Chain of Insulin-like growth factor 1 receptor (P08069 741-1367 limits assumed): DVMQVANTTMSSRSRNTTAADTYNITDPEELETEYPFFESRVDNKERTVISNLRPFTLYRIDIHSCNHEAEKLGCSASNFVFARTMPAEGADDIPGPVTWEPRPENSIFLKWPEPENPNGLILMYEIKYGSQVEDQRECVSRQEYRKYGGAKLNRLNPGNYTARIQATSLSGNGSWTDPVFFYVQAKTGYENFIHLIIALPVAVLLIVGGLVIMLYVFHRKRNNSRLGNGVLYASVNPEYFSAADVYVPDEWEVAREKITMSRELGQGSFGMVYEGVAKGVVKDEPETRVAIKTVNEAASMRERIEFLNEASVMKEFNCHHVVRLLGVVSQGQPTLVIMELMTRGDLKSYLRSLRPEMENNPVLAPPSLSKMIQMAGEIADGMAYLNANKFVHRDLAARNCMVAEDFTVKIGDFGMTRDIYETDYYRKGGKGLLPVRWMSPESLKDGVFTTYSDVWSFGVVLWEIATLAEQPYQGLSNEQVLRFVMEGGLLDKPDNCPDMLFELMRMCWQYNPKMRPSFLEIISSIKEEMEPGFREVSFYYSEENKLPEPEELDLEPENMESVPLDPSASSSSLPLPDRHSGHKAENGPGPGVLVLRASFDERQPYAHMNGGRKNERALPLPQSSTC
Chain of Hepatocyte growth factor receptor (P08581 whole entry): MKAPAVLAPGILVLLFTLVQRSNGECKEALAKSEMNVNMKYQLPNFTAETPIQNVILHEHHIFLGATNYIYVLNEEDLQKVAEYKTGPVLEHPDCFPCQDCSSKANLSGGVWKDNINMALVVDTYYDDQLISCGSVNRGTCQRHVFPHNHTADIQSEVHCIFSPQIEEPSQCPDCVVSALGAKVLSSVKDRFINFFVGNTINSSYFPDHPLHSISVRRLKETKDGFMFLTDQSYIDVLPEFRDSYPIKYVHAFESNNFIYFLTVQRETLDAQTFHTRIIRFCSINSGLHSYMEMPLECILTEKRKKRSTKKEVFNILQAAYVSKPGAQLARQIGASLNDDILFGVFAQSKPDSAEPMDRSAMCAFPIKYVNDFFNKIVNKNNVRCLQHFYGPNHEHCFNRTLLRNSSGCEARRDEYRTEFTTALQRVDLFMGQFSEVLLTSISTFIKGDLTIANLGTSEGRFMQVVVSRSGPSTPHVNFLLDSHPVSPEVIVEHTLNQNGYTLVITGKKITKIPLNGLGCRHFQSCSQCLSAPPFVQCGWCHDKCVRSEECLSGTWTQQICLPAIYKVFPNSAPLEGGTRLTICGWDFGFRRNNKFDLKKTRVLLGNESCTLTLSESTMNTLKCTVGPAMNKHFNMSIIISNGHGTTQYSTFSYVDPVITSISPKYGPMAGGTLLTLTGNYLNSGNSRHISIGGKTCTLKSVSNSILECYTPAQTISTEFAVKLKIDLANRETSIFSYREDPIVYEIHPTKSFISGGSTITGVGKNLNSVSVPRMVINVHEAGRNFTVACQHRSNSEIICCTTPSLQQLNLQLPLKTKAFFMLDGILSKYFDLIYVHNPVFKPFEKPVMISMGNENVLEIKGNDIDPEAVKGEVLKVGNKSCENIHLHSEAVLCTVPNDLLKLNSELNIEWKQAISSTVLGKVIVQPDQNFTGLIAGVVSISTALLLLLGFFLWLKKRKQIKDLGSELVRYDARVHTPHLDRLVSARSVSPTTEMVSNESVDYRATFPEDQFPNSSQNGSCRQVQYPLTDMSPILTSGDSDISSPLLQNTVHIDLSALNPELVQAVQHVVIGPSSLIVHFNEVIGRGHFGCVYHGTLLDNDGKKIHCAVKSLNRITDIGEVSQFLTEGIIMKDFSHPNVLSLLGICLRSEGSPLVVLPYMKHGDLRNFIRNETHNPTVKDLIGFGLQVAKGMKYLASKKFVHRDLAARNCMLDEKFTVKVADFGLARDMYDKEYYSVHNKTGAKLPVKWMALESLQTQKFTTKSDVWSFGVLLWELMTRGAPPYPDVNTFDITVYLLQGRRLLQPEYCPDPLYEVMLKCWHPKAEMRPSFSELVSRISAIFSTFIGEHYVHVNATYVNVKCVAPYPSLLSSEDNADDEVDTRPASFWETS
Chain of Cytochrome P450 2C19 (P33261 whole entry): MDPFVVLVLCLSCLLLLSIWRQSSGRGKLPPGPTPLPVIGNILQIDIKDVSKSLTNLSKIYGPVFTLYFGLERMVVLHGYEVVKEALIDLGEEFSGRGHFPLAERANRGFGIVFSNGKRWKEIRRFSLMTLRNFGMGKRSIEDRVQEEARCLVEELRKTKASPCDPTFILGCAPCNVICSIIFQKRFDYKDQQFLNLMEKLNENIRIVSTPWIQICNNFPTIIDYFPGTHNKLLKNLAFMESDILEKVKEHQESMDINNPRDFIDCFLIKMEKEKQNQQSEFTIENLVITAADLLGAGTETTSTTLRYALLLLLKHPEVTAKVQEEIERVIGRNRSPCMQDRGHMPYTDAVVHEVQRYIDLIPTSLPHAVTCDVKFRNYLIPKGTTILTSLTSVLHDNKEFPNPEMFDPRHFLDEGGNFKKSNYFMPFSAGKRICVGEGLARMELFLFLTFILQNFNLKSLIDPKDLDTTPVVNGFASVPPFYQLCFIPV
Chain of Cytochrome P450 3A4 (P08684 whole entry): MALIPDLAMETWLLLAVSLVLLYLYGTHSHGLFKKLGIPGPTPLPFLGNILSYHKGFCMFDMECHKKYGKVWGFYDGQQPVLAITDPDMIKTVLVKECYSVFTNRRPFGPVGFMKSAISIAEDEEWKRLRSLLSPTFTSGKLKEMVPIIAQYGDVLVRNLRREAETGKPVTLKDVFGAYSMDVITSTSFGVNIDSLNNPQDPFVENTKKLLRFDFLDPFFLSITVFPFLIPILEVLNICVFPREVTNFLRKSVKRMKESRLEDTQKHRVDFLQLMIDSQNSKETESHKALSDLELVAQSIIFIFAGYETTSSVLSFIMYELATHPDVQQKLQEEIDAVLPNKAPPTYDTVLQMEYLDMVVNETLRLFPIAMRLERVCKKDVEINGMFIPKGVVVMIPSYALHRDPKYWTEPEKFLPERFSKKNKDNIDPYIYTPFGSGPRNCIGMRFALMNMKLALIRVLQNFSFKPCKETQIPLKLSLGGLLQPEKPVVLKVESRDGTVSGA

In general, solubility refers to the dissolved amount per volume that the medium holds. As usually defined, the IC50 is the concentration that inhibits the measured activity by half. A word on the clearance: it is a measure of how efficiently the substance is removed, as volume per time. High values mean efficient removal, low ones inefficient removal. By MRT is commonly meant a mean duration of stay, worked out from the concentration-time curve. In general, Ki refers to the dissociation constant of the complex between target and ligand, obtained from inhibition or displacement. A high value points to lower affinity. In [1], `CCn1cc(-c2ccnc3[nH]c(-c4cccc(CN(C)C)c4)cc23)c(-c2ccc(NC(=O)N(C)C)cc2)n1` [GSK-1070916] came in with a solubility of more than 10000 µg/mL. The IC50 is 81000 nM on Cytochrome P450 2C19; 12000 nM against Cytochrome P450 2D6 [5]; more than 33000 nM on Cytochrome P450 1A2; 38000 nM against Cytochrome P450 2C9 [6]; 5 nM against Aurora kinase B [14]; 6.5 nM on Aurora kinase C [15]. In [2], the clearance was 49.4 mL/min/kg. The AUC with Mus musculus [3] amounted to 345 ng·h/mL/mg/kg. In data set [4], this compound came in with an MRT of 18 min. In addition, the inhibition entry in the data set with HL-60 [7], in the data set with HL-60 [8] and with HL-60 [12] was “Active” throughout. Further, the inhibition entry in the data set with Mus musculus [9] was “Dose-dependent effect”. Besides, the Activity in data set [10] was found to be 270 min. Further, the Ki on Aurora kinase C [11] and at Aurora kinase C [15] was 1.5 nM in each case. For the same compound, the “inhibition (INH)” value against Cytochrome P450 3A4 is on record as “Not Active”. In addition, the Vd in [13] was found to be 0.8 L/kg.

Broadly, the EC50 is the concentration at which the effect is half-maximal. A word on the half-life: it is the time in which the quantity being followed falls by half. Read a high half-life as slow decline. With `CCn1cc(-c2ccnc3[nH]ccc23)c(-c2ccc(NC(=O)Nc3ccccc3)cc2)n1`, the IC50 in data set [16] is 316 nM; against Aurora kinase A, 631 nM; at Cytochrome P450 2D6 [17] it was less than 100 nM; in [19], 158 nM; on Cytochrome P450 2C9 [23], less than 100 nM. This compound yielded a clearance in data set [18] of 128 mL/min/kg. Moreover, in data set [20], the Vd came to 1.7 L/kg. For the same compound, at Aurora kinase B [21], the TIME was determined as 0.128 h. Besides, the response in the data set on A549 was half-maximal at 79 nM (EC50). The Papp in [22] is 17 ×10⁻⁶ cm/s. Further, in data set [24], the half-life was found to be 12 min.
